This excerpt belongs to a sample that is enriched for hits.
PTEN del growth: growth suppression of PTEN-null HCT116, primary screen, cell-based, CellTiter-Glo; viability, % at 10 µM; HCT116 PTEN-null viability, 60 h; active compounds read low; 140,000 tested, 1.2% active;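 active = viability at or below a set limit, 4 SD under the median of all tested compounds, cut at about 3.7% in these data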;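 note: PTEN knockout HCT116 line with beta catenin targeted HCT116 as companion control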
H69AR inhibit: proliferation blockers of H69AR lung cancer cells, primary screen, cell-based, human, 86K library; 85,000 tested, 6% active; viability, % at 10 µM; H69AR lung tumor viability, ATP luminescence, 72 h; active compounds read low;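 active = viability at or below 40%; inactive = viability above 40%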;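 note: multidrug resistant small cell line overexpressing MRP-1 efflux transporter; 100% = mean luminescence of untreated control wells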
HUVEC inhibit: inhibitors of HUVEC proliferation, primary screen, cell-based, 384-well | 86,000 tested, 1.1% active | viability, % at 10 µM (by protocol) | CellTiter-Glo luminescence, 72 h; active compounds read low | AID 648, 2007;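 active = viability at or below 30%; inactive = viability above 30%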;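 note: 100% = median luminescence of DMSO-only cell control wells on each plate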
Lung fibro prol: antiproliferative effect on LL 47 fibroblasts – human, LL 47 cells, CellTiter-Glo luminescence, primary screen; LL 47 human lung fibroblast viability, ATP luminescence; active compounds read low; viability, % at 10 µM; 85,000 tested, 1.1% active; AID 719, 2007;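 active = viability at or below 50% in the single dose screen; inactive = viability above 50%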;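 note: compound exposure lasted 72 h before the ATP readout; 100% = median luminescence of untreated cell-only wells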
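Benchmarks: Cell-only wells, no compound | Test system: LL 47 human lung fibroblasts, passage 12 or lower | Input: 1,150 cells/well | Measured by: CellTiter-Glo luminescence measuring cellular ATP | Medium: IMEM, 15% FBS supplement | Schedule: Overnight attachment after seeding, then 72 h compound exposure at 37 °C | Doses: Compound addition at 0.1% DMSO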
bCat KO growth: primary screen for growth suppressors in beta-catenin knockout HCT116 cells (colon tumor, human) | HCT116 beta-catenin knockout viability, CellTiter-Glo, 60 h; active compounds read low | viability, % at 10 µM | 140,000 tested, 1.5% active | AID 818, 2007;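 active = viability at or under a set limit, the compound median less 4 SD, cut at about 6% in these data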;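 note: 0% = Hyamine 1622 control at 20 µM and 100% = untreated cell control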
Numbers without * were called inactive; . = not tested or not shown.

SMILES | PTEN del growth | H69AR inhibit | HUVEC inhibit | Lung fibro prol | bCat KO growth
COc1ccc2cc(/C=C/C(=O)c3ccco3)c(Cl)nc2c1 | 42 | 16* | 73 | 85 | 47
O=C(NC1(C(F)(F)F)NC(=O)N(Cc2ccco2)C1=O)c1cccs1 (stereo not drawn) | 93 | 87 | 94 | 100 | 102
c1ccc(-n2ncc3c(NCc4ccc5c(c4)OCO5)ncnc32)cc1 | 86 | 87 | 89 | 87 | 83
CCOc1ccc(S(=O)(=O)Nc2cccc(OC)c2)cc1 | 71 | 38* | 88 | 95 | 74
O=C(c1ccccc1)N1CCN(C(=O)c2cc3ccccc3o2)CC1 | 100 | 94 | 100 | 105 | 96
CCn1c(SCC(=O)c2ccc(O)c(O)c2)nnc1-c1ccccc1OC | 96 | 36* | 76 | 79 | 67
Nc1nc(Nc2cccc(F)c2)nc2ccccc12 | 71 | 36* | 74 | . | 70
Cc1ccc2[nH]c(=O)c(CN(Cc3cccnc3)C(=O)c3ccncc3)cc2c1 | 47 | 28* | 62 | 88 | 46
CCN(CC)CCNc1c2c(c(C#N)c3nc4ccccc4n13)CCCC2 | 3.6* | 33* | 91 | 90 | 8
O=C(CCc1ccccc1)NC(NC(=S)Nc1ccc(Br)cc1)C(Cl)(Cl)Cl (stereo not drawn) | 81 | 8.3* | 37 | 77 | 84
Cc1ccc(C(=O)/C=C/c2cn(CN3CCN(C)CC3)c3ccccc23)cc1 | 72 | 5.8* | 64 | 89 | 70
COc1ccc(-c2nnc(Nc3nc4c(OC)cccc4s3)o2)c(OC)c1 | 6 | 33* | 20* | 50 | 3.7*
COc1ccc(N=C2C(=Nc3ccc(OC)cc3)N(c3ccc(OC)cc3)C(=S)N2c2ccccc2)cc1 | 98 | . | . | . | 94
CS(=O)(=O)Nc1ccc([N+](=O)[O-])cc1Oc1ccccc1 | 98 | 99 | 97 | 93 | 94
C=CCNc1nc(N2CCCC2)nc2ccccc12 | 39 | 61 | 91 | 90 | 46
COc1ccc(C(=O)NCC(=O)OC2CCCCC2=O)cc1 (stereo not drawn) | 87 | 95 | 92 | 105 | 97
CCOC(=O)Cn1c(-c2ccccc2)nc2ccccc2c1=O | 78 | . | . | . | 84
COc1cc(/C=C(\C#N)C(N)=O)ccc1OS(=O)(=O)c1ccc(C)cc1 | 47 | . | . | . | 34
C=CCc1ccc(OCC(O)CN2CCC(Cc3ccccc3)CC2)c(OC)c1 (stereo not drawn) | 29 | 21* | 14* | 85 | 22
CC1(C)CC(=O)C2=C(C1)Oc1nc3ccccc3cc1C2C(C#N)C#N (stereo not drawn) | 6 | 1.6* | 50 | 17* | 9
Cc1onc(-c2c(F)cccc2Cl)c1C(=O)NC(=S)NC1CCSC1=O (stereo not drawn) | 90 | . | . | . | 95
COc1ccc2cc3cc(C(=O)Nc4ccccc4N4CCN(C)CC4)oc3nc2c1 | 1.5* | 29* | 3.6* | 28* | 2.1*
CCC(CC)C1C(C#N)=C(N)Oc2n[nH]c(-c3ccccc3)c21 (stereo not drawn) | 86 | 36* | 71 | 76 | 82
CCOC(=O)N1CCN(C(=O)C2CCC(CNS(=O)(=O)c3ccc(Cl)cc3)CC2)CC1 (stereo not drawn) | 104 | 82 | 97 | 97 | 104
[O-][n+]1onc2c1CCc1nnc(-c3ccccc3)cc1-2 | 70 | 35* | 105 | 90 | 73
SMILES | PTEN del growth | H69AR inhibit | HUVEC inhibit | Lung fibro prol | bCat KO growth
NC(=O)c1cccnc1Sc1ccc(Cl)cc1 | 105 | . | . | . | 91
Brc1cc(Br)c2ncnc(N3CCCCC3)c2c1 | 10 | 1.7* | 8.9* | 16* | 5.8*
FC(F)(F)c1nnc2c(Sc3ccccc3)nc3ccc(Cl)cc3n12 | 4 | . | . | . | 3.6*
Cc1ccc(NC(=O)C(CC(C)C)NC(N)=O)cc1Cl (stereo not drawn) | 91 | . | . | . | 86
O=C(NC(c1ccc(Cl)cc1)c1c(O)ccc2ccccc12)c1ccccc1 (stereo not drawn) | 0.6* | . | . | . | 1.1*
CC(=O)Nc1cccc(C(=O)/C=C/c2ccc(/C=C/C(=O)c3cccc(NC(C)=O)c3)cc2)c1 | 1.8* | . | . | . | 4.2*
O=C(C1CC1)N1CCC(c2nc(-c3ccc(S(=O)(=O)N4CCCC4)cc3)no2)CC1 | 72 | 93 | 98 | 109 | 97
COc1cc(C(=O)N/N=C(\c2ccccc2)c2ccccn2)cc(OC)c1OC | 3.8* | . | . | . | 4.8*
Cc1ccc(N=c2oc3cc(O)ccc3cc2C(N)=O)cc1 | 79 | 39* | 47 | 82 | 73
COc1ccc(CC(=O)NCc2cn3ccsc3n2)cc1 | 98 | 1.0* | 102 | 98 | 92
COc1ccccc1CCC(=O)Nc1nc2ccccc2[nH]1 | 8 | 21* | 90 | 91 | 7
O=c1/c(=C/c2ccco2)sc2n1CN(c1cccc(Br)c1)CN=2 | 74 | 32* | 39 | 99 | 80
Fc1cccc(Nc2ncnc3sc4c(c23)CCC4)c1 | 78 | . | . | . | 74
CCN1CCN(Cc2ccc(OCc3ccccc3)cc2)CC1 | 1.2* | 88 | 85 | 93 | 1.0*
Cc1ccc(NC(=O)/C=C/c2ccc([N+](=O)[O-])s2)cc1 | 4 | . | . | . | 9
COc1ccccc1-c1ccc(C(=O)O)o1 | 110 | 89 | 98 | 100 | 103
CCOc1ccccc1N(CC(=O)NC1CCCCC1)C(=O)CNC(=O)c1ccco1 | 99 | 98 | 104 | 98 | 97
COc1ccc(C(=O)Nc2ccccc2C(=O)N(Cc2ccco2)C(C(N)=O)C(C)C)cc1 (stereo not drawn) | 1.0* | 5.6* | 64 | 42* | 1.1*
COC(=O)c1ccc2c(c1)N(Cc1nc(-c3cccc(Cl)c3)oc1C)C(=O)C1CCCN21 (stereo not drawn) | . | 68 | 83 | 85 | .
O=C(NCc1cccnc1)c1ccc(COc2ccccc2Br)o1 | 63 | 72 | 63 | 92 | 78
COc1cc2c(cc1OC)C(c1ccc(-c3ccccc3Cl)o1)=NCC2 | 17 | 30* | 68 | 82 | 16
C=CCn1c(SCC(N)=O)nnc1-c1ccccc1O | 103 | 94 | 95 | 99 | 100
CCOC(=O)C1=C(N)n2c(s/c(=C/c3ccco3)c2=O)=C(C(=O)OC)C1c1ccco1 (stereo not drawn) | 2.4* | 4.8* | 13* | 80 | 2.2*
Cc1cc(NC(=O)c2c(F)cccc2F)n(-c2nc3ccccc3[nH]2)n1 | 14 | 36* | 72 | 85 | 18
COC(=O)[C@H](CC(C)C)NC(=O)NCCCc1ccccc1 | 93 | . | . | . | 86
CCCCn1c(N)nc2ccccc21 | 82 | 89 | 93 | 102 | 73
CCn1cc(C(=O)N2CCCCC2)c(=O)c2cc(S(=O)(=O)N3CCC(C)CC3)ccc21 | 114 | 90 | 99 | 102 | 104
COc1ccc(CCNC(=O)C2CCCN(S(=O)(=O)c3cnc[nH]3)C2)cc1OC (stereo not drawn) | 100 | 101 | 101 | 90 | 104
CCOC(=O)N1CCN(C(=O)C2CCN(S(=O)(=O)c3ccc(C)cc3)CC2)CC1 | 101 | 96 | 98 | 103 | 103
